What was measured:
[1] = tested on: Rat; experiment: concentration in plasma after dosing; conditions: dosed: Isoeugenol, 17 mg/kg, oral, Male, F344/N
[2] = tested on: Rat; experiment: concentration in plasma after dosing; conditions: dosed: Isoeugenol, 17 mg/kg, oral, Male, F344/N; remark: listed apart in the source
[3] = tested on: Rat; experiment: concentration in plasma after dosing; conditions: 0.5 h; dosed: Isoeugenol; 70 mg/kg; oral; Male; F344/N
[4] = tested on: Rat; experiment: concentration in plasma after dosing; conditions: dosed: Isoeugenol, 17 mg/kg, oral, Male, F344/N; remark: listed apart in the source
[5] = tested on: Rat; experiment: concentration in plasma after dosing; conditions: dosed: Tetralin, 20 mg/kg, iv, Female, Harlan Sprague Dawley
[6] = tested on: Rat; experiment: concentration in plasma after dosing; conditions: dosed: Tetralin, 20 mg/kg, iv, Female, Harlan Sprague Dawley; remark: listed apart in the source
[7] = tested on: Rat; experiment: concentration in plasma after dosing; conditions: dosed: Tetralin, 2 mg/kg, iv, Male, Harlan Sprague Dawley
[8] = tested on: Rat; experiment: concentration in plasma after dosing; conditions: dosed: Tetralin, 2 mg/kg, iv, Male, F344
[9] = tested on: Rat; experiment: concentration in plasma after dosing; conditions: dosed: Tetralin, 2 mg/kg, iv, Male, Harlan Sprague Dawley; remark: listed apart in the source
[10] = tested on: human; experiment: concentration in blood after dosing; negative times count back from the end of exposure; conditions: dosed: methylethylketone, 400 ppm, inhalation, duration: 4 hr, male
Method in brief: (§1)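 Points were largely digitised from plot screenshots with WebPlotDigitizer or otherwise copied from tables, and they remain in the units each source reported. They come from published in vivo toxicokinetic studies and two structured collections. Sampling and analytical methods follow each source and were often not reported.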

[11] = tested on: human; experiment: concentration in expired air after dosing; conditions: dosed: styrene, inhalation
Method in brief: as §1

C/C=C/c1ccc(O)c(OC)c1 [Isoeugenol]
Conditions | concentration in plasma [ng/mL]
[1], 1 h | 28.4
[1], 3 h | 68.6
[2], 0.5 h | 95.4
[2], 2 h | 30.2
[4], 3 h | 17.2
[4], 10 min | 220

Conditions | concentration in plasma [ng/mL]
[3] | 469

c1ccc2c(c1)CCCC2 [Tetralin]
Conditions | concentration in plasma [µg/g]
[5], 0.75 h | 2.33
[5], 12 h | 0.0285
[6], 0.5017 h | 5.04
[6], 8 h | 0.0561
[7], 0.2533 h | 0.362
[7], 6 h | 0.00512
[8], 0.09 h | 1.33
[8], 4 h | 0.0088
[9], 0.5033 h | 0.208
[9], 8 h | 0.00401

CCC(C)=O [methylethylketone]
[10]
Conditions | concentration in blood [µM]
0.1276 h | 272
0.2874 h | 258
0.4715 h | 227
0.9608 h | 208
1.479 h | 139
1.973 h | 122
2.966 h | 102
4.323 h | 54.9
4.977 h | 22.4
5.98 h | 16.2
6.983 h | 7.11

[10], during exposure
Conditions | concentration in blood [µM]
-64 s | 309
-3.826 h | 72.5
-3.661 h | 84.6
-3.486 h | 115
-2.992 h | 143
-2.503 h | 181
-1.994 h | 218
-1.011 h | 276

C=Cc1ccccc1 [styrene]
[11], male
Conditions | concentration in expired air [ppm]
0.1527 h, 51 ppm, duration: 1 hr | 0.506
0.2175 h, 376 ppm, duration: 1 hr | 4
0.2306 h, 216 ppm, duration: 1 hr | 2.27
0.2368 h, 51 ppm, duration: 1 hr | 0.409
0.2553 h, 99 ppm, duration: 7 hr | 1.24
0.3483 h, 99 ppm, duration: 7 hr | 1.14
0.4469 h, 376 ppm, duration: 1 hr | 3.1
0.4803 h, 51 ppm, duration: 1 hr | 0.317
0.5105 h, 99 ppm, duration: 7 hr | 1.08
0.7137 h, 376 ppm, duration: 1 hr | 2.21
0.8189 h, 99 ppm, duration: 7 hr | 0.876
0.9608 h, 216 ppm, duration: 1 hr | 0.927
0.9799 h, 51 ppm, duration: 1 hr | 0.0904
1.046 h, 376 ppm, duration: 1 hr | 1.29
1.064 h, 99 ppm, duration: 7 hr | 0.733
1.944 h, 99 ppm, duration: 7 hr | 0.648
1.964 h, 216 ppm, duration: 1 hr | 0.501
1.984 h, 376 ppm, duration: 1 hr | 0.934
1.988 h, 51 ppm, duration: 1 hr | 0.0505
2.93 h, 99 ppm, duration: 7 hr | 0.521
2.954 h, 376 ppm, duration: 1 hr | 0.719
2.958 h, 216 ppm, duration: 1 hr | 0.345
3.928 h, 216 ppm, duration: 1 hr | 0.226
3.963 h, 376 ppm, duration: 1 hr | 0.827
4.085 h, 99 ppm, duration: 7 hr | 0.403
4.943 h, 376 ppm, duration: 1 hr | 0.594
4.946 h, 216 ppm, duration: 1 hr | 0.197
4.988 h, 99 ppm, duration: 7 hr | 0.355
5.975 h, 376 ppm, duration: 1 hr | 0.586
5.991 h, 216 ppm, duration: 1 hr | 0.112
5.998 h, 99 ppm, duration: 7 hr | 0.242
7.018 h, 216 ppm, duration: 1 hr | 0.0821
19 s, 51 ppm, duration: 1 hr | 14.8
41 s, 216 ppm, duration: 1 hr | 4.56
65 s, 51 ppm, duration: 1 hr | 1.02
96 s, 376 ppm, duration: 1 hr | 9.08
141 s, 216 ppm, duration: 1 hr | 3.69
148 s, 51 ppm, duration: 1 hr | 0.849
148 s, 99 ppm, duration: 7 hr | 2.17
196 s, 376 ppm, duration: 1 hr | 7.4
214 s, 51 ppm, duration: 1 hr | 0.744
251 s, 99 ppm, duration: 7 hr | 1.35

[11], 80 ppm, duration: 6 hr
Conditions | concentration in expired air [ng/mL]
6.225 h | 4.3
6.495 h | 2.75
7.17 h | 1.58
8.16 h | 1.16
10.28 h | 0.549
12.21 h | 0.402
14.37 h | 0.315
18.33 h | 0.308
23.51 h | 0.257
30.62 h | 0.148
46.95 h | 0.102

Source: EPA's CvTdb concentration-time database
